Measurements from different studies.
Compare with care: the assays were run in different laboratories.
Target: Activin receptor type-1 (ACVR1, Homo sapiens, UniProt Q04771)
Residues used in one study (Q04771 1-509): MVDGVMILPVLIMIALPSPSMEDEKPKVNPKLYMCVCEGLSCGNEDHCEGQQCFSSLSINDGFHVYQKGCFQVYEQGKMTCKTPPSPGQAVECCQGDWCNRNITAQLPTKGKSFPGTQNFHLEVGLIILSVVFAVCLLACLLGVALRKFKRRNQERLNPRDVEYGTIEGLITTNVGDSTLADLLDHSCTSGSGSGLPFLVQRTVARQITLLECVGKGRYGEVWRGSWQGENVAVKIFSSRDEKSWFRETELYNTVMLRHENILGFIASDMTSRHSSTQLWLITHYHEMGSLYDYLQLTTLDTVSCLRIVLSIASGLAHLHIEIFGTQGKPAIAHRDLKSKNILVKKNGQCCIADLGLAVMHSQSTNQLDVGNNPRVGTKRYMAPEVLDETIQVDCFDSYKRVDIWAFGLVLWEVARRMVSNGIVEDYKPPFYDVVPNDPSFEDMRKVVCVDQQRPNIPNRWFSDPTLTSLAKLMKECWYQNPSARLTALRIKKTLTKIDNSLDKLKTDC

N#CCCc1ccc2c(c1)-c1[nH]c3ccc([N+](=O)[O-])cc3c1CC(=O)N2  remaining signal (cell-free assay; 0.5 µM): 58.8%
CN([C@@H]1CCc2c(CC(=O)O)c3ccccc3n2C1)S(=O)(=O)c1ccc(F)cc1  remaining binding (cell-free assay; competition with immobilised ligand; 1 µM): 100%
Cn1c2c(Cl)c(Cl)ccc2c2cn[nH]c(=O)c21  ΔTm (thermal stability; DSF; 10 µM): 3.3 °C
CC(C)(C)c1nc2c(s1)c1nc(N)ncc1c1ccc(NS(=O)(=O)c3c(F)cccc3F)c(F)c12  remaining activity (enzyme activity; inhibitor; radiometric; 1 µM): 79%
CCOc1cc(-c2nncn2C)ccc1Nc1ncc2cc(C)nc(NCC(C)(C)C)c2n1  inhibition (cell-free assay; TR-FRET; 1 µM): ≤ 15%
CN1CC(Oc2cnc(C#N)cc2-c2ccn3nc(NC(=O)C4CC4)cc3c2)C1  inhibition (enzyme activity; inhibitor; 1 µM): -8%
CC1=C(C#N)C(c2ccc3c(c2)c(NC(=O)c2ccccc2C)nn3C)C(C#N)=C(C)N1  remaining binding (cell-free assay; competition with immobilised ligand; 1 µM): 99%
Cc1ccc(C(=O)Nc2ccc(CN3CCN(C)CC3)c(C(F)(F)F)c2)cc1C#Cc1cnc2cccnn12  remaining signal (cell-free assay; 23.5 nM): 100%
Cc1c(NC(=O)c2cc(C(N)=O)nc3cc(F)ccc23)c(C(F)(F)F)nn1Cc1ccc(C#N)cc1  remaining binding (cell-free assay; competition with immobilised ligand; 1 µM): 87%
COc1cc(Cl)c(C(=O)N[C@@H](CN[C@H]2CC[C@@H](N)CC2)Cc2ccc(C#N)cc2)cc1-c1ccc(CN[C@H](C)c2ccc(C)cc2)o1  remaining activity (enzyme activity; inhibitor; 1 µM): 89%
N#CC1c2c([nH]c3c(Cl)c(Cl)ccc23)C(=O)NC12CCCCC2 (racemic)  ΔTm (thermal stability; DSF; 10 µM): 0.1 °C
O=C1NC(=O)c2cc(Nc3ccc(F)cc3)c(Nc3ccc(F)cc3)cc21  remaining signal (cell-free assay; 0.5 µM): 92.3%
Nc1cnc(N2CCc3cc(S(=O)(=O)Nc4c(F)cc(Cl)cc4F)cc(N4CCCC4=O)c32)nc1  remaining binding (cell-free assay; competition with immobilised ligand; 1 µM): 100%
Nc1ncnc2occ(-c3ccc(NC(=O)Nc4cc(C(F)(F)F)ccc4F)cc3)c12  remaining signal (cell-free assay; 20 µM): 72%
Cc1sc(C(=O)NC2COC2)cc1-n1cc(NC(=O)Nc2c(F)cccc2Cl)cn1  remaining activity (enzyme activity; inhibitor; 10 µM): 108%
Cn1c2c(c3ccc(Cl)c(Cl)c31)C(C#N)C1(CCOCC1)NC2=O (centres unmarked)  ΔTm (thermal stability; DSF; 10 µM): 0.1 °C
COc1cccc(CNC(=O)c2nc3scc(COCc4ccc(C(=O)O)cc4)c3c(=O)[nH]2)c1  remaining binding (cell-free assay; competition with immobilised ligand; 1 µM): 94.3%
Oc1cccc(-c2nc(N3CCOCC3)c3oc4ncccc4c3n2)c1  remaining signal (cell-free assay; 0.5 µM): 105%
CCN1CCC2(CC1)NC(=O)c1c(c3ccc(Cl)c(Cl)c3n1C)C2C#N (racemic)  ΔTm (thermal stability; DSF; 10 µM): -0.1 °C
COc1cc(-c2cn(C3CCc4ccccc4N(CC(F)(F)F)C3=O)nn2)ccc1-n1ccc(C)n1 (centres unmarked)  remaining binding (cell-free assay; competition with immobilised ligand; 1 µM): 100%
